The results in this text go back to PMC12318077 (Scientific Reports, 2025).

For orientation: IC50 means the concentration at which inhibition is half-maximal. Usually CC50 stands for the concentration at which the toxic effect on the cells reaches its halfway point. Read a low CC50 as greater toxicity to the cells.

One series relates to L. tropica promastigotes. Briefly: Promastigotes proliferation assessment by MTT assay. To be noted: for IC50: 48 h. Type of series: cell-based, Leishmania tropica. A general note: Tetrazolium dyes change colour on reduction, which living cells bring about.
Another series in a line: Cytotoxicity assay. As to conditions: human, 5% suspension of human blood erythrocytes. It counts as cell-based. An outline of the steps:
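Test compound (25–426 µM) incubated with a 5% suspension of human blood erythrocytes at 37 °C for 3 h. 0.1% DMSO served as the negative control and 0.5% Triton X-100 as the positive control. Samples were spun at 1000 × g for 10 min, and released hemoglobin was read at 576 nm. Percent hemolysis was calculated and CC50 derived by linear interpolation. Triplicates, mean ± SD.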

The compound “5,5′,5″-(nitrilotris(ethane-2,1-diyl))tris(3-(4-ethylphenyl)-1,3,5-thiadiazinane-2-thione) [Compound T24]” had an IC50 with L. tropica promastigotes (L. tropica promastigotes, MTT, dose range 25–426 µM) of 26.9 µM.

On to `CCCCN1CN(CC(=O)O)CSC1=S` [BG, 2-(5-Butyl-6-thioxo-1,3,5-thiadiazinan-3-yl) acetic acid], for which, in “Cytotoxicity assay”, it took 376 µM to reach half-maximal cytotoxicity (CC50 at 3 h). In “Cytotoxicity assay”, `Cc1cc(C)c(N2CSC(=S)N(CCN(CCN3CN(c4c(C)cc(C)cc4C)CSC3=S)CCN3CN(c4c(C)cc(C)cc4C)CSC3=S)C2)c(C)c1` [Compound T25, 3,3′,3″-(nitrilotris(ethane-2,1-diyl))tris(5-mesityl-1,3,5-thiadiazinane-2-thione)] had a CC50 at 3 h of 89.7 µM. This compound also gave an IC50 in the series with L. tropica promastigotes (Leishmania tropica) of 27.7 µM. `C[C@@H]1[C@H](O)[C@@H](C)/C=C/C=C/C=C/C=C/C=C/C=C/C=C/[C@H](O[C@@H]2O[C@H](C)[C@@H](O)[C@H](N)[C@@H]2O)C[C@@H]2O[C@](O)(C[C@@H](O)C[C@@H](O)[C@H](O)CC[C@@H](O)C[C@@H](O)CC(=O)O[C@H]1C)C[C@H](O)[C@H]2C(=O)O` [Amp-B, Amphotericin B, reference compound] came in with an IC50 in the series on L. tropica promastigotes (Leishmania tropica) of 15.7 µM. For the same compound, the “SI index (IC50/CC50 µM)” value with L. tropica promastigotes (ratio of hemolysis CC50 and L. tropica IC50) is reported as 0.18. In “Cytotoxicity assay”, `CCCN1CN(CC(=O)O)CSC1=S` [PG, 2-(5-propyl-6-thioxo-1,3,5-thiadiazinan-3-yl)acetic acid] came in with a CC50 at 3 h of 402 µM. The IC50 in the series on L. tropica promastigotes (Leishmania tropica) was found to be 82.8 µM.
